T cruzi inh: blocks replication of Trypanosoma cruzi. T. cruzi beta-gal in NIH3T3, luminescence, 90 h. AID 1885. hit rate 1.4% among 300,000. inhibition, % (test concentration not listed);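 active = mean inhibition across valid replicates above about 55%, limit read from the data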;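 note: signal also drops with host cell toxicity which is not excluded here; higher percent means less beta-gal luminescence so fewer parasites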
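Read-out: Parasite load inhibition, % | Test system: Mouse NIH/3T3 fibroblasts infected with β-gal-expressing T. cruzi Tulahuen C4 | Amount: 5,000 cells/well | Medium: DMEM, 2% fetal bovine serum | Signal: GalScreen β-gal luminescence, detergent lysis, 60 min | Timing: 3 h attach, ≥90 h co-culture | Also added: Tulahuen C4 trypomastigotes, 5000/well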
UBC13 polyUb: blocks human UBC13 polyubiquitin chain formation; AID 485273; inhibition, % at 20 µM; TR-FRET; P61088; hit rate 0.47% among 330,000; in the data active = inhibition above about 45%, passing the limit was not always enough
Target sequence (P61088 whole entry, looked up): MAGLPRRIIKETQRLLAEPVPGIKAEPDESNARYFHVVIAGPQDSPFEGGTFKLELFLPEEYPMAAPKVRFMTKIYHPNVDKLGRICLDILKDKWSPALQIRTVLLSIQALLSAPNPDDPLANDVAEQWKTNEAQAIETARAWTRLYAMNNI
PP1 inh: counter-screen for PP5 inhibitors: inhibitors of human PP1-alpha; purified PP1alpha, OMFP fluorescence; inhibition, % at 6.7 µM; hit rate 0.9% among 320,000;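 active = inhibition above the mean inhibition of all tested compounds plus 3 SD, computed separately for each screening campaign, cut at about 15% in these data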
pCIP destab: compounds decreasing mouse p/CIP protein stability; F442A p/CIP-EGFP cells, EGFP fluorescence, 16 h; decrease of EGFP signal, % at 10 µM; hit rate 0.01% among 290,000; AID 1984;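 active = EGFP signal decrease of at least 30% at 10 µM or well 3 SD below plate mean, unless failing retest; inactive = the rest, including hits failing retest or dose response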
AI-2 QS modul: modulators of Vibrio harveyi AI-2 quorum sensing system; Vibrio harveyi JMH597 AI-2 luminescence/OD600 ratio, 9 h; stronger effect = lower value; strain lacks LuxN and CqsS sensors; 0 = neutral-control median; activity change, % at 7.5 µM; hit rate 0.4% among 300,000; AID 2094; in the data active = activity change below about -75%, passing the limit was not always enough;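 note: luminescence divided by OD600 gain over 9 h not by final OD600 alone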
Large screens that a line does not name were inactive. A selection: hits, their analogues and other compounds. The true share with any hit is near 2.8%.

S=C(Nc1cccnc1)Nc1cccc2cnccc12	pCIP destab 52
CS/C(N)=N/S(=O)(=O)c1ccc(NC(C)=O)cc1	none
COC/C=C/C1=CC2=CC(=O)C(C)(OC(=O)c3cnc4ccccc4n3)C(=O)C2=CN1CCc1c[nH]c2ccccc12 (stereo unspecified)	PP1 inh 17 (no result: pCIP destab)
O=[N+]([O-])c1ccc(/C=N/Nc2nc(NCc3ccccc3)nc(N3CCOCC3)n2)cc1	none
O=C(CC12CC3CC(CC(Br)(C3)C1)C2)NC1CCCC1	none
CCOc1cc(CNCc2ccccc2)ccc1OCc1ccc(Cl)cc1	T cruzi inh 55
O=C(CSc1nc2ccccc2s1)N1N=C(c2cccs2)CC1c1ccc(F)cc1 (stereo unspecified)	T cruzi inh 56.1
O=C(COC(=O)Cc1ccccc1F)Nc1ccc(F)cc1F	none
Cc1onc(-c2cccc(Cl)c2Cl)c1C(=O)O/N=C(\N)c1ccc([N+](=O)[O-])o1	T cruzi inh 78
c1cncc(-c2nc(NCCCN3CCOCC3)c3c4c(sc3n2)CCC4)c1	T cruzi inh 73
O=c1[nH]c2ccc(S(=O)(=O)N3CCCCC3)cc2s1	none
CCOC(=O)C1CCCN(Cc2ccc(OCc3ccccc3)cc2)C1 (stereo unspecified)	T cruzi inh 62
Cc1cc(OCc2cc(C(=O)NC(C)c3c(C)nn(C)c3C)no2)cc(C)c1Cl (stereo unspecified)	none
COc1ccc(N=C2S/C(=C\c3ccc(Cl)c([N+](=O)[O-])c3)C(=O)N2CCN(C)C)cc1	T cruzi inh 64.6
Cc1cccn2c(=O)nc(SCC(=O)N3N=C(c4cccs4)CC3c3ccc(F)cc3)nc12 (stereo unspecified)	T cruzi inh 66.7 (no result: PP1 inh, pCIP destab)
CC(C)c1ccc2oc(-c3cc(N)ccc3O)nc2c1	T cruzi inh 60
Cc1ccc(S(=O)(=O)N(C)C)cc1NC(=O)CSc1nncs1	none (no result: pCIP destab)
Cc1ccc(C)c(S(=O)(=O)N2CCN(CC(=O)NC(=O)NCc3ccccc3)CC2)c1	T cruzi inh 56
COC(=O)C1=C(C)N(Cc2ccccc2)C(=S)N[C@H]1c1cccc(F)c1	none
O=C(O)c1ccc(N/N=C/C(Br)=C/c2ccccc2)cc1	AI-2 QS modul -94
CC1CCc2c(sc3nc(CN4CCN(S(=O)(=O)c5ccccc5[N+](=O)[O-])CC4)[nH]c(=O)c23)C1 (stereo unspecified)	PP1 inh 16
Oc1ccc(CCNc2ncnc3ccc(Cl)cc23)cc1	none
COc1cccc(NC(C)(C)c2nnnn2-c2c(C)cccc2C)c1	none
C=CCn1c(SCC(=O)N(C(C)CC)C2CCS(=O)(=O)C2)nc2ccccc2c1=O (stereo unspecified)	none (no result: T cruzi inh, PP1 inh, pCIP destab, AI-2 QS modul)
CCOc1ccccc1N(C)C(=O)c1sc2ncn(CC(=O)N3CCCCC3C)c(=O)c2c1C (stereo unspecified)	none
CCOC(=O)C1=C(COC(=O)COc2cccc(C)c2C)NC(=O)NC1C (stereo unspecified)	none (no result: T cruzi inh, pCIP destab, AI-2 QS modul)
COc1ccc(-c2c[n+]3c(n2-c2ccc(C)cc2)CCCCC3)cc1	T cruzi inh 60
COc1ccc(N2CC(NC(=O)N3CCN(c4ccccc4)CC3)CC2=O)cc1 (stereo unspecified)	none
O=C(/C=C/c1ccccc1)NCCS(=O)(=O)N1CCN(c2ccccc2F)CC1	none (no result: pCIP destab)
COc1ccc(/C=C/c2nc3ccccc3n2Cc2ccccc2OC)cc1	T cruzi inh 56
Cc1ccccc1N1CCN(S(=O)(=O)C[C@]23CCC(CC2NC(=O)[C@@H](N)CCS(C)(=O)=O)C3(C)C)CC1 (stereo partly specified)	none (no result: T cruzi inh, pCIP destab, AI-2 QS modul)
Cc1cc2c(NC(=O)Nc3ccc(C(F)(F)F)cc3)cccc2nn1	T cruzi inh 69
Cc1ccc(OCC(=O)Nc2ccc(S(=O)(=O)N(C)C3CCN(C)CC3)cc2)c(C)c1	T cruzi inh 61.3
O=C(/C=C/NNC(=O)c1ccccc1)c1ccc([N+](=O)[O-])cc1	T cruzi inh 60.9
O=C(CSc1ccc2nnc(-c3ccccn3)n2n1)Nc1ccccc1C(F)(F)F	none
O=[N+]([O-])c1nn(-c2ccc3c(c2)OCCO3)n(O)c1=NCc1ccc(F)cc1Cl	none
O=C(Nc1cc(S(=O)(=O)N2CCOCC2)ccc1Cl)c1cc([N+](=O)[O-])ccc1Cl	none (no result: T cruzi inh, PP1 inh, pCIP destab, AI-2 QS modul)
Nn1c(SCC(=O)Nc2ccc(S(N)(=O)=O)cc2)nnc1C(F)(F)F	none
COc1ccc(CCNCc2ccc(OCc3ccc(Cl)nc3)c(OC)c2)cc1OC	T cruzi inh 57

Bioassay records deposited in PubChem by several laboratories.
